Active and inactive are the calls of the source. The rule behind the calls is not given here.
Key:
HEK293 = assay: Cytotoxicity against transformed human HEK293 cells after 24 to 48 hrs by MTT assay; format: functional, cell-based
M14 [1] = assay: Cytotoxicity against human M14 cells after 24 to 48 hrs by MTT assay; format: functional, cell-based
U-937 = assay: Cytotoxicity against human U937 cells after 24 to 48 hrs by MTT assay; format: functional, cell-based
M14 [2] = assay: Increase in p53 expression in human M14 cells at 3 uM after 24 to 48 hrs by Western blot; format: functional, cell-based
Procedure, shortened: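 M14 cells (1 × 10⁶ per flask), treated for 24 and 48 h. Lysed in ice-cold 50 mM Tris, 150 mM NaCl, 10 mM EDTA, 1% Triton with protease inhibitors. Equal protein run on 8-12% SDS-PAGE and blotted to nitrocellulose. Cytoplasmic p53 probed overnight at 4 °C, detected by HRP secondary and ECL, with tubulin as loading reprobe.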

M14 [3] = assay: Induction of cell morphology impairment in human M14 cells at cytotoxic IC50 concentration by phase contrast microscopy; format: functional, cell-based
Procedure, shortened: (§1)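 Logarithmically growing M14 cells plated at 10⁵ cells/mL, with compound added after 24 h and vehicle controls alongside. Followed by inverted phase-contrast time-lapse microscopy at 37 °C under 5% CO₂, images taken hourly for up to 72 h. Rounding, blebbing and detachment scored at 10, 24 and 48 h.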

M14 [4] = assay: Induction of cell morphology impairment in human M14 cells assessed as emergence of round and damaged cells at cytotoxic IC50 concentration after 10 hrs by phase contrast microscopy; format: functional, cell-based; procedure, shortened: as §1
M14 [5] = assay: Induction of apoptosis in human M14 cells assessed as caspase-3 activation at 0.1 to 0.3 uM after 16 hrs by Western blot; format: functional, cell-based
Procedure, shortened: (§2)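 M14 cells (1 × 10⁶ per flask) exposed 16 and 24 h, then lysed in ice-cold Triton lysis buffer with protease inhibitors. Equal protein run on 8-12% SDS-PAGE and blotted to nitrocellulose. Probed overnight at 4 °C for cleaved active caspase-3 subunits or PARP cleavage (85 kDa fragment), with HRP secondary and ECL read-out. Tubulin reprobe.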

M14 [6] = assay: Induction of apoptosis in human M14 cells assessed as PARP cleavage at 0.1 to 0.3 uM after 16 hrs by Western blot; format: functional, cell-based; procedure, shortened: as §2
M14 [7] = assay: Effect on cell cycle progression in human M14 cells at 0.3 uM after 24 hrs by flow cytometry; format: functional, cell-based
Procedure, shortened: (§3)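 M14 cells at 2,5 × 10⁵ cells/mL in 12-well plates, treated 24 h (vehicle controls run alongside). Cells were trypsinised, washed in PBS and stained with propidium iodide in 0.1% sodium citrate/0.1% Triton X-100 at 4 °C for 30 min in the dark. FACScan analysis gave the percentage of cells in G0/G1, S and G2/M. Hypodiploid nuclei were scored as apoptotic.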

M14 [8] = assay: Effect on cell cycle progression in human M14 cells at 1 uM after 24 hrs by flow cytometry; format: functional, cell-based; procedure, shortened: as §3
M14 [9] = assay: Increase in p53 expression in human M14 cells at 0.3 uM after 24 to 48 hrs by Western blot; format: functional, cell-based
Procedure, shortened: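 M14 cells (1 × 10⁶ per flask) treated 24 and 48 h alongside untreated controls. Lysed in ice-cold Tris/NaCl/EDTA/1% Triton buffer with protease inhibitors. Equal protein run on 8-12% SDS-PAGE and blotted to nitrocellulose. Blocked in milk/Tween-TBS, anti-p53 overnight at 4 °C, HRP secondary, ECL detection. Cytoplasmic p53 read, with tubulin as reprobe.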

M14 [10] = assay: Induction of cell morphology impairment in human M14 cells assessed as cell detachment at cytotoxic IC50 concentration after 48 hrs by phase contrast microscopy
M14 [11] = assay: Induction of apoptosis in human M14 cells assessed as caspase-3 activation at supra cytotoxic IC50 concentration after 16 to 24 hrs by Western blot; format: functional, cell-based
M14 [12] = assay: Induction of apoptosis in human M14 cells at 1 to 5 uM after 24 hrs; format: functional, cell-based
M14 [13] = assay: Cell cycle arrest in human M14 cells assessed as accumulation at G2/M phase at 3 uM after 24 hrs by flow cytometry; format: functional, cell-based
Procedure, shortened: (§4)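 Trypsinized, washed in PBS, stained in the dark at 4 °C for 30 min with 0.1% sodium citrate, 0.1% Triton X-100 and propidium iodide. Analyzed by FACScan flow cytometry. Phase distribution (G0/G1, S, G2/M) given as percentage of cells.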

M14 [14] = assay: Cell cycle arrest in human M14 cells assessed as accumulation at G2 phase at 3 uM after 24 hrs by flow cytometry; format: functional; procedure, shortened: as §4
M14 [15] = assay: Cell cycle arrest in human M14 cells assessed as decrease in G0/G1 phase accumulation at 3 uM after 24 hrs by flow cytometry; format: functional; set-up: scale not given: the % may be the effect or the level left; procedure, shortened: as §4

| Compound | IC50 (HEK293) [µM] | IC50 (M14 [1]) [µM] | IC50 (U-937) [µM] | further results |
| --- | --- | --- | --- | --- |
| O=C1[C@@H]2CS[C@]3(C(=O)Nc4ccc(Br)cc43)N2C(=O)N1Cc1ccc(Cl)cc1 | 7.13 | 7.06 | 5.01 |  |
| Cc1ccc(CN2C(=O)[C@@H]3CS[C@]4(C(=O)Nc5ccccc54)N3C2=O)cc1 | 4.53 | 13.3 | 5.91 |  |
| Cc1ccc2c(c1)[C@@]1(SC[C@H]3C(=O)N(Cc4ccc(Cl)cc4)C(=O)N31)C(=O)N2 | 3.88 | 6.65 | 3.31 | Activity (M14 [2]): Active |
| CN1C(=O)[C@]2(SC[C@H]3C(=O)N(C4CCC(C)(C)CC4)C(=O)N32)c2ccccc21 | > 40 | > 40 | > 40 |  |
| COc1cc(CN2C(=O)[C@@H]3CS[C@]4(C(=O)N(C(=O)c5ccc(Cl)cc5)c5ccc(C)cc54)N3C2=O)cc(OC)c1OC | 4.71 | 8.14 | 3.11 |  |
| O=C1[C@@H]2CS[C@]3(C(=O)Nc4ccc(Br)cc43)N2C(=O)N1Cc1ccccc1 | 8.48 | 12 | 7.58 |  |
| Cc1ccc(CN2C(=O)[C@@H]3CS[C@]4(C(=O)Nc5ccc(C)cc54)N3C2=O)cc1 | 3.01 | 3.39 | 2.77 |  |
| Cc1ccc(CN2C(=O)[C@@H]3CS[C@]4(C(=O)Nc5ccc(Br)cc54)N3C2=O)cc1 | 7.61 | 10.2 | 6.23 |  |
| CCCC(=O)N1C(=O)[C@]2(SC[C@H]3C(=O)N(Cc4cc(OC)c(OC)c(OC)c4)C(=O)N32)c2cc(C)ccc21 | 4.42 | 7.4 | 4.1 |  |
| CC1(C)CCC(N2C(=O)[C@@H]3CS[C@]4(C(=O)Nc5ccccc54)N3C2=O)CC1 | 4.22 | 7.07 | 2.61 |  |
| CCCC(=O)N1C(=O)[C@]2(SC[C@H]3C(=O)N(Cc4ccc(Cl)cc4)C(=O)N32)c2ccccc21 | 2.01 | 2.04 | 2.1 |  |
| COc1cc(CN2C(=O)[C@@H]3CS[C@]4(C(=O)N(C)c5ccccc54)N3C2=O)cc(OC)c1OC | 6.01 | 7.66 | 5.7 |  |
| COc1cc(CN2C(=O)[C@@H]3CS[C@]4(C(=O)N(C(=O)c5ccccc5)c5ccc(C)cc54)N3C2=O)cc(OC)c1OC | 4.22 | 7.84 | 4.31 |  |
| O=C1[C@@H]2CS[C@]3(C(=O)N(C(=O)c4ccccc4)c4ccccc43)N2C(=O)N1Cc1ccc(Cl)cc1 | 3.5 | 3.25 | 3.12 |  |
| COc1cccc2c1C(=O)c1c(O)c3c(c(O)c1C2=O)C[C@@](O)(C(=O)CO)C[C@@H]3O[C@H]1C[C@H](N)[C@H](O)[C@H](C)O1 [DOXORUBICIN] | 0.9 | 1 | 0.8 |  |
| O=C1[C@@H]2CS[C@]3(C(=O)N(C(=O)c4ccc(Cl)cc4)c4ccccc43)N2C(=O)N1Cc1ccc(Cl)cc1 | 5.01 | 3.37 | 2.61 |  |
| CC1(C)CCC(N2C(=O)[C@@H]3CS[C@]4(C(=O)Nc5ccc(Br)cc54)N3C2=O)CC1 | > 40 | > 40 | > 40 |  |
| Cc1ccc(CN2C(=O)[C@@H]3CS[C@]4(C(=O)N(C)c5ccccc54)N3C2=O)cc1 | 10.7 | 31.8 | 16.8 |  |
| O=C1[C@@H]2CS[C@]3(C(=O)Nc4ccccc43)N2C(=O)N1Cc1ccccc1 | 4.8 | 10.6 | 3.9 |  |
| Cc1ccc2c(c1)[C@@]1(SC[C@H]3C(=O)N(C4CCC(C)(C)CC4)C(=O)N31)C(=O)N2 | 16 | 19.1 | 12.5 |  |
| COc1cc(CN2C(=O)[C@@H]3CS[C@]4(C(=O)Nc5ccc(Br)cc54)N3C2=O)cc(OC)c1OC | 9.31 | 11 | 5.02 |  |
| Cc1ccc2c(c1)[C@@]1(SC[C@H]3C(=O)N(Cc4ccccc4)C(=O)N31)C(=O)N2 | 3.3 | 3.88 | 2.09 |  |
| O=C1[C@@H]2CS[C@]3(C(=O)Nc4ccccc43)N2C(=O)N1Cc1ccc(Cl)cc1 | 0.44 | 0.53 | 0.87 | Activity (M14 [3]): Active; Activity (M14 [4]): Active; Activity (M14 [5]): Active; Activity (M14 [6]): Active; Activity (M14 [7]): inactive; Activity (M14 [8]): inactive; Activity (M14 [9]): Active; Activity (M14 [10]): Active |
| COc1cc(CN2C(=O)[C@@H]3CS[C@]4(C(=O)Nc5ccccc54)N3C2=O)cc(OC)c1OC | 3.8 | 4.73 | 2.51 |  |
| COc1cc(CN2C(=O)[C@@H]3CS[C@]4(C(=O)N(C(=O)c5ccc(C)cc5)c5ccc(C)cc54)N3C2=O)cc(OC)c1OC | 3.81 | 5.95 | 2.42 |  |
| CN1C(=O)[C@]2(SC[C@H]3C(=O)N(Cc4ccccc4)C(=O)N32)c2ccccc21 | 3.98 | 6.37 | 2.89 |  |
| CN1C(=O)[C@]2(SC[C@H]3C(=O)N(Cc4ccc(Cl)cc4)C(=O)N32)c2ccccc21 | 2.11 | 2.47 | 2.91 |  |
| COc1cc(CN2C(=O)[C@@H]3CS[C@]4(C(=O)Nc5ccc(C)cc54)N3C2=O)cc(OC)c1OC | 2.04 | 2.4 | 2.06 | Activity (M14 [3]): Active; Activity (M14 [4]): Active; Activity (M14 [11]): inactive; Activity (M14 [12]): inactive; Activity (M14 [13]): Active; Activity (M14 [14]): 47%; Activity (M14 [15]): 20%; Activity (M14 [10]): Active |
| Cc1ccc(C(=O)N2C(=O)[C@]3(SC[C@H]4C(=O)N(Cc5ccc(Cl)cc5)C(=O)N43)c3ccccc32)cc1 | 2.5 | 2.08 | 2.01 |  |

Source: ChEMBL document CHEMBL1629533, “Identification of the spiro(oxindole-3,3'-thiazolidine)-based derivatives as potential p53 activity modulators” (J Med Chem, 2010)
